These results are taken from ChEMBL document CHEMBL1275368, “Synthesis and evaluation of pyrazolone compounds as SARS-coronavirus 3C-like protease inhibitors” (Bioorg Med Chem, 2010).

The source made the active and inactive calls. The calls are words filed in the database; no cut-off is given here.

In general, IC50 refers to the concentration needed to halve the response being measured. A high value points to weaker potency in that assay.

In data set [1] the target is Replicase polyprotein 1ab (Severe acute respiratory syndrome-related coronavirus, UniProt P0C6X7). The data set can be described thus: Inhibition of SARS coronavirus 3C-like protease by fluorescence plate reader analysis.
The subject of data set [2] is HEK293. As to the kind of experiment: Cytotoxicity against HEK293 cells at 200 uM after 24 hrs by MTT assay. The class given is cell-based. Conditions: human, hek293, 24 h. Summed up:
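HEK293 cells seeded at 2×10^5/ml in MEM with 10% FBS at 37 °C and 5% CO2. At 70% confluence, cells were exposed to compound for 24 h. MTT was then added for 4 h at 37 °C. Formazan was dissolved in DMSO after medium removal, and OD at 540 nm was read as cell viability.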

Data set [3] concerns the target Genome polyprotein (Coxsackievirus B3 (strain Nancy), UniProt P03313). As to the kind of experiment: Inhibition of coxsackievirus B3 3C protease by fluorescence plate reader analysis.
Data set [4] has as its target Replicase polyprotein 1ab (Severe acute respiratory syndrome-related coronavirus) (UniProt P0C6X7). As to the kind of experiment: Inhibition of SARS coronavirus 3C-like protease at 50 uM by fluorescence plate reader analysis. The method, boiled down: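 Stored recombinant SARS-CoV 3CLpro at –70 °C in Tris/NaCl/EDTA/β-ME/DTT buffer. Screened compounds at 50 μM; those inhibiting >50% went on to the follow-up run.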

For data set [5], the target named is Genome polyprotein (Coxsackievirus B3 (strain Nancy)) (UniProt P03313). As to the kind of experiment: Inhibition of coxsackievirus B3 3C protease at 50 uM by fluorescence plate reader analysis.
Genome polyprotein (Coxsackievirus B3 (strain Nancy)), sequence (P03313 whole entry): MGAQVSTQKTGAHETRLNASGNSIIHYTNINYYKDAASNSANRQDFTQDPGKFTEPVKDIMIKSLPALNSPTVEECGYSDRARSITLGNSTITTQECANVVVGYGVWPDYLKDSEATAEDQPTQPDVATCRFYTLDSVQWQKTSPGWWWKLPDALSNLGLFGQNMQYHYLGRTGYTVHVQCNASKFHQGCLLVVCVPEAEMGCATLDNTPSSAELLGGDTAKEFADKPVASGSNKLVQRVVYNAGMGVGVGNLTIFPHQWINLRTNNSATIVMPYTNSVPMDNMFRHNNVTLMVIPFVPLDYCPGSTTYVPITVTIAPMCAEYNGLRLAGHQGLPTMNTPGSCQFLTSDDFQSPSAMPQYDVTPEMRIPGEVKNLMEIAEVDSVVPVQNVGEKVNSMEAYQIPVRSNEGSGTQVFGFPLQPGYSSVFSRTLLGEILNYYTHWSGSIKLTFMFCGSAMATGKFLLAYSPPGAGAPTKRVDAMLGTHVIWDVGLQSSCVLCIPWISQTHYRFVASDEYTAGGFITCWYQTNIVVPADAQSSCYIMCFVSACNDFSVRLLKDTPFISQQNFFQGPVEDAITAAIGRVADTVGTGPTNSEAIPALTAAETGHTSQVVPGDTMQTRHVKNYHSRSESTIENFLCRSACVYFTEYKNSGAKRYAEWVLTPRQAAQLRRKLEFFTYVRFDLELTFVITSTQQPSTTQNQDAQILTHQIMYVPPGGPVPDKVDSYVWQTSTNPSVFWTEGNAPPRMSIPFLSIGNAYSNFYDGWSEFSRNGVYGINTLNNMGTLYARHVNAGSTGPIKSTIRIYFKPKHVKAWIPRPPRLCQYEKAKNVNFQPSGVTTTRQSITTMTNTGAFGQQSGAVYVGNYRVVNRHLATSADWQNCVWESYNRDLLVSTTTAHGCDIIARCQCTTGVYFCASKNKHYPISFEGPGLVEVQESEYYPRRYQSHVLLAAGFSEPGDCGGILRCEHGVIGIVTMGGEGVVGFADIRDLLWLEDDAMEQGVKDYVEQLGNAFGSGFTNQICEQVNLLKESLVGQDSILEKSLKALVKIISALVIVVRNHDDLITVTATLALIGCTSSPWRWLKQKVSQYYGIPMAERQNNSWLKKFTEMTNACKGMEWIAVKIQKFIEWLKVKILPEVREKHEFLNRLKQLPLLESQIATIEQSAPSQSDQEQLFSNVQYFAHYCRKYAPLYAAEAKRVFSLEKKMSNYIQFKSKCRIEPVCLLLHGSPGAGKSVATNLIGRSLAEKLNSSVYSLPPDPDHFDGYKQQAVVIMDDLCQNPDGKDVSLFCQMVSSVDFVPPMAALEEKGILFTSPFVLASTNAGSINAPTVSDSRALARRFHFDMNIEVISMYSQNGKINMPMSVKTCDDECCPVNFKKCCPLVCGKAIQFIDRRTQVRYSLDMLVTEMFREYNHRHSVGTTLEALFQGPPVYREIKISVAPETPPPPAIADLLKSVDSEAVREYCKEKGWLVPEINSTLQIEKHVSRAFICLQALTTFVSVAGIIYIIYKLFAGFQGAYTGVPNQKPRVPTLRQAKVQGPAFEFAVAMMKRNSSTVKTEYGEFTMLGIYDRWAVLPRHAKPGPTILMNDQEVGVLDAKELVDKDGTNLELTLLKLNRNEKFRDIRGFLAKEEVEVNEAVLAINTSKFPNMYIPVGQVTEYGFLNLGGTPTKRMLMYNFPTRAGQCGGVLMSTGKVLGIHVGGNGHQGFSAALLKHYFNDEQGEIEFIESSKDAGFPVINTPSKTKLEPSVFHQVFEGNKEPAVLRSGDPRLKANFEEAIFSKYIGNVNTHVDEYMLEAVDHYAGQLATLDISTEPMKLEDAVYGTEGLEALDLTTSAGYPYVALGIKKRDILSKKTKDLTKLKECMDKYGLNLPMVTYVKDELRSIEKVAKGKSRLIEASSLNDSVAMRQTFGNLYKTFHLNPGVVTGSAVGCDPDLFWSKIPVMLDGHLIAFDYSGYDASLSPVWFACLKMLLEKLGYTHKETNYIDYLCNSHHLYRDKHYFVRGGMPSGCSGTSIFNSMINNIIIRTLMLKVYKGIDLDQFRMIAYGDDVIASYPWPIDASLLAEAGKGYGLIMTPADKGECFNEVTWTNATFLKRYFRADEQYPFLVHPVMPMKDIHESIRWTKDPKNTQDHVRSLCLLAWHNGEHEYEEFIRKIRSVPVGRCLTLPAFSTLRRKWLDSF

Genome polyprotein, sequence (P03313 1541-1723 limits assumed): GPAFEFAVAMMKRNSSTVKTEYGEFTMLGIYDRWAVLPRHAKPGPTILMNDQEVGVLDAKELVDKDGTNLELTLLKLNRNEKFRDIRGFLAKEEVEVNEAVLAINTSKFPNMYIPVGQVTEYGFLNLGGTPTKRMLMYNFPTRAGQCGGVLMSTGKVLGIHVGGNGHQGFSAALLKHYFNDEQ

Turning to `O=C(O)c1ccc(/C=C2\C(=O)N(c3cccc(Cl)c3)N=C2c2ccccc2)cc1`, the IC50 in data set [1] worked out at 10.8 µM; in data set [3], 17.3 µM. Besides, in data set [2], the Activity entry is recorded as “Non-toxic”.

For the molecule `O=C(O)c1ccc(/C=C2\C(=O)N(c3ccc(Cl)c(Cl)c3)N=C2c2ccccc2)cc1`, the IC50 in data set [1] came out at 24.3 µM; in data set [3] it was 126 µM. Moreover, in data set [2], the Activity entry is listed as “Non-toxic”.

For the molecule `O=C1/C(=C\c2ccc(Cl)cc2)C(c2ccccc2)=NN1c1ccc(Cl)cc1`, the Activity entry in data set [2] is “Non-toxic”. In addition, the inhibition entry in data set [4] and in data set [5] was “inactive” throughout.

Take `O=C1/C(=C\c2ccccc2)C(c2ccccc2)=NN1c1ccc(Cl)cc1`: the Activity result in data set [2] is listed as “Non-toxic”. The inhibition entry in data set [4] and in data set [5] was “inactive” in each case.

Take `O=C1/C(=C\c2cccc([N+](=O)[O-])c2)C(c2ccccc2)=NN1c1ccccc1`: the Activity entry in data set [2] is “Non-toxic”. Moreover, the inhibition entry in data set [4] and in data set [5] was “inactive” in each case.

For the molecule `COc1cccc(/C=C2\C(=O)N(c3ccccc3)N=C2c2ccccc2)c1`, the Activity result in data set [2] was “Non-toxic”. For the same molecule, the inhibition entry in data set [4] and in data set [5] was “inactive” throughout.

For `O=C1/C(=C\c2ccccc2)C(c2ccccc2)=NN1c1ccccc1`, the Activity result in data set [2] was “Non-toxic”. Besides, the inhibition entry in data set [4] and in data set [5] was “inactive” in each case.

`O=C(O)c1ccc(/C=C2\C(=O)N(c3ccccc3)N=C2c2ccccc2)cc1`: the IC50 in data set [1] was found to be 18 µM; in data set [3] it was 51.1 µM. For the same molecule, the Activity result in data set [2] was “Non-toxic”.

In the case of `O=C(O)c1ccc(/C=C2\C(=O)N(c3ccc(F)cc3)N=C2c2ccccc2)cc1`, the IC50 stood at 6.8 µM in data set [1] and 22.4 µM in data set [3]. Further, the Activity entry in data set [2] was “Non-toxic”.

Take `O=C(O)c1ccc(/C=C2\C(=O)N(c3cccc([N+](=O)[O-])c3)N=C2c2ccccc2)cc1`: the IC50 was found to be 8.4 µM in data set [1] and 9.6 µM in data set [3]. Also, the Activity result in data set [2] was “Non-toxic”.

Regarding `CC(=O)Nc1ccc(/C=C2\C(=O)N(c3ccc(Cl)cc3)N=C2c2ccccc2)cc1`, the Activity entry in data set [2] was “Non-toxic”. The inhibition result in data set [4] and in data set [5] was “inactive” each time.

`CC(C)c1ccc(N2N=C(c3ccccc3)/C(=C/c3ccc(C(=O)O)cc3)C2=O)cc1`: the Activity entry in data set [2] is given as “Non-toxic”. The inhibition entry in data set [4] and in data set [5] was “inactive” in each case.

For the molecule `COc1ccc(/C=C2\C(=O)N(c3ccc(Cl)cc3)N=C2c2ccccc2)cc1`, the Activity entry in data set [2] is reported as “Non-toxic”. Moreover, the inhibition entry in data set [4] and in data set [5] was “inactive” each time.

`O=C(O)c1ccc(/C=C2\C(=O)N(c3ccc(OC(F)(F)F)cc3)N=C2c2ccccc2)cc1`: the results for the IC50 in data set [1] and in data set [3] were 42 µM and 98.8 µM, respectively. For the same molecule, in data set [2], the Activity entry is “Non-toxic”.

As to `CN(C)c1ccc(/C=C2\C(=O)N(c3ccccc3)N=C2c2ccccc2)cc1`, the Activity result in data set [2] was “Non-toxic”. In addition, the inhibition result in data set [4] and in data set [5] was “inactive” throughout.

On to `CC(=O)Nc1ccc(/C=C2\C(=O)N(c3ccccc3)N=C2c2ccccc2)cc1`, for which the Activity result in data set [2] was “Non-toxic”. The inhibition entry in data set [4] and in data set [5] was “inactive” in each case.

Consider `CC(C)(C)c1ccc(N2N=C(c3ccccc3)/C(=C/c3ccc(C(=O)O)cc3)C2=O)cc1`, for which, in data set [2], the Activity entry was “Non-toxic”. The inhibition entry in data set [4] and in data set [5] was “inactive” throughout.

Take `N#Cc1ccc(N2N=C(c3ccccc3)/C(=C/c3ccc(C(=O)O)cc3)C2=O)cc1`: the IC50 in data set [1] turned out to be 5.5 µM; in data set [3], 20.8 µM. For the same molecule, in data set [2], the Activity entry is “Non-toxic”.

In the case of `O=C1/C(=C\c2ccc(O)cc2)C(c2ccccc2)=NN1c1ccc(Cl)cc1`, the Activity entry in data set [2] was “Non-toxic”. The inhibition result in data set [4] and in data set [5] was “inactive” each time.

Turning to `COc1ccc(N2N=C(c3ccccc3)/C(=C/c3ccc(C(=O)O)cc3)C2=O)cc1`, the IC50 in data set [1] came to 12 µM; in data set [3], 16.6 µM. Besides, the Activity result in data set [2] was “Non-toxic”.

In the case of `O=C(O)c1ccc(/C=C2\C(=O)N(c3ccc(Cl)cc3)N=C2c2ccccc2)cc1`, the IC50 in data set [1] was determined as 13.9 µM; in data set [3], 25 µM. In addition, the Activity result in data set [2] is on record as “Non-toxic”.
